Laboratory results taken from ChEMBL document CHEMBL3526048, “In vitro metabolism of rivoglitazone, a novel peroxisome proliferator-activated receptor γ agonist, in rat, monkey, and human liver microsomes and freshly isolated hepatocytes” (Drug Metab Dispos, 2011).

Columns and labels:
[1] = Drug metabolism in monkey hepatocytes assessed as formation of 2-amino-3-((1-carboxy-2-(4-((6-methoxy-1-methyl-1H-benzo[d]imidazol-2-yl)methoxy)phenyl)ethyl)disulfanyl)propanoic acid at 30 uM after 3 hrs by radio-HPLC/LC-MS/MS analysis; conditions: cynomolgus monkey
[2] = Drug metabolism in human hepatocytes assessed as formation of 3-(4-((6-methoxy-1-methyl-1H-benzo[d]imidazol-2-yl)methoxy)phenyl)-2-(methylthio)propanoic acid at 30 uM after 3 hrs by radio-HPLC/LC-MS/MS analysis in presence of NADPH-generating system/SAM and UDPGA/SAM; format: ADME, cell-based, Hepatocyte
Cytochrome P450 2C19 = Cytochrome P450 2C19 (Homo sapiens, UniProt P33261); assay: Activity of human CYP2C19 expressed in microsomes isolated from baculovirus infected insect cell assessed as enzyme-mediated 2-mercapto-3-(4-((6-methoxy-1-methyl-1H-benzo[d]imidazol-2-yl)methoxy)phenyl)propanoic acid formation at 20 uM after 2 hrs by radio-HPLC/LC-MS/MS analysis in presence of NADPH-generating system; format: ADME
Sequence of Cytochrome P450 2C19 (P33261 whole entry): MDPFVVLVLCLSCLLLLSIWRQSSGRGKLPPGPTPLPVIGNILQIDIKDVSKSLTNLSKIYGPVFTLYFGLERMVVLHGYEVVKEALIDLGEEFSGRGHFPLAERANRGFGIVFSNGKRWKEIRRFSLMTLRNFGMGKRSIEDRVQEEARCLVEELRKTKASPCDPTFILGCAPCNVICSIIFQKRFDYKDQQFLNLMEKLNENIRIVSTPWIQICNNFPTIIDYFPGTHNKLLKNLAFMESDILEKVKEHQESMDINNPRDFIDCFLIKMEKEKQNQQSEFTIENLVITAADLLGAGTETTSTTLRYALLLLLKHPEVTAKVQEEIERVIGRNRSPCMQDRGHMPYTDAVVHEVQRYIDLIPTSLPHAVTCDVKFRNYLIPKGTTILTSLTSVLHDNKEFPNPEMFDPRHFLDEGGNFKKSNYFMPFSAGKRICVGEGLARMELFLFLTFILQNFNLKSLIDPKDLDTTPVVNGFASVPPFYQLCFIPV
Method in brief: (§1)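 Baculovirus/insect-cell microsomes expressing single human CYPs, 1 mg/ml protein, with 50 mM potassium phosphate (pH 7.4) or 100 mM Tris-HCl (pH 7.5). NADPH-generating system: 2 mM NADP⁺, 20 mM glucose 6-phosphate, 2 units/ml G6PDH, 10 mM MgCl₂. [¹⁴C]rivoglitazone at 20 μM, 2 h at 37°C with shaking. Control used insect-cell control supersomes. Stopped with acetonitrile; supernatant concentrated under nitrogen; metabolites analysed by radio-HPLC, LC-MS and LC-MS/MS.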

[3] = Drug metabolism in rat hepatocytes assessed as formation of 2-mercapto-3-(4-((6-methoxy-1-methyl-1H-benzo[d]imidazol-2-yl)methoxy)phenyl)propanoic acid at 30 uM after 3 hrs by radio-HPLC/LC-MS/MS analysis in presence of UDPGA, UDPGA/SAM and NADPH-generating system; format: ADME, cell-based, Hepatocyte
[4] = biological target: T1, UDP-glucuronosyltransferase 1A3 (Homo sapiens, UniProt P35503); assay: Activity of human UGT1A3 expressed in microsomes isolated from baculovirus infected insect cell assessed as enzyme-mediated 2-mercapto-3-(4-((6-methoxy-1-methyl-1H-benzo[d]imidazol-2-yl)methoxy)phenyl)propanoic acid formation at 20 uM after 4 hrs by radio-HPLC/LC-MS/MS analysis in presence of UDPGA, UDPGA/SAM and NADPH-generating system in presence of UDPGA and UDPGA/SAM; format: ADME
T1 sequence (P35503 whole entry): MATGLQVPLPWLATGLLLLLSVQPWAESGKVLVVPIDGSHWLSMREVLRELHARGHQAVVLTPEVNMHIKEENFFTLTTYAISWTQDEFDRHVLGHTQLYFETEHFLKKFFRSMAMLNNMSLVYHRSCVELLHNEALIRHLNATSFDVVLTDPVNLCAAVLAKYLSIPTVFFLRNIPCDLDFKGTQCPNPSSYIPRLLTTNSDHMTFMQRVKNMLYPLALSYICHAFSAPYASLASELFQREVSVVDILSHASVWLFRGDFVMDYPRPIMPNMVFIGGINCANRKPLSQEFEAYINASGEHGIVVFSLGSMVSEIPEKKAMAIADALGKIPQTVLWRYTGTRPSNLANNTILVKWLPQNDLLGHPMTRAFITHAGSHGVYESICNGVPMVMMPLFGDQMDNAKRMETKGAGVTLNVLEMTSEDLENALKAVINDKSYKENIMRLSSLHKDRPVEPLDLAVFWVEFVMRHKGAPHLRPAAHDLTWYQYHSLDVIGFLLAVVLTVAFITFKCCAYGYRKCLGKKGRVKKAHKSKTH
Method in brief: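 Alamethicin (50 μg/mg protein, 15 min on ice) pretreated expressed human UGT microsomes (1 mg/ml protein) from baculovirus-infected insect cells. Incubation with [¹⁴C]rivoglitazone (20 μM) in 100 mM Tris-HCl (pH 7.5) with 10 mM MgCl₂, started by 5 mM UDPGA, 4 h at 37°C with shaking. UGT insect-cell control supersomes were run alongside. Acetonitrile stop, concentrated supernatant analysed by radio-HPLC, LC-MS and LC-MS/MS.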

[5] = biological target: T2, UDP-glucuronosyltransferase 1A7 (Homo sapiens, UniProt Q9HAW7); assay: Activity of human UGT1A7 expressed in microsomes isolated from baculovirus infected insect cell assessed as enzyme-mediated (2S,3S,4S,5R,6R)-6-((1-carboxy-2-(4-((6-methoxy-1-methyl-1H-benzo[d]imidazol-2-yl)methoxy)phenyl)ethylthio)carbonylamino)-3,4,5-trihydroxytetrahydro-2H-pyran-2-carboxylic acid formation at 20 uM after 4 hrs by radio-HPLC/LC-MS/MS analysis in presence of UDPGA; format: ADME
T2 sequence (Q9HAW7 whole entry): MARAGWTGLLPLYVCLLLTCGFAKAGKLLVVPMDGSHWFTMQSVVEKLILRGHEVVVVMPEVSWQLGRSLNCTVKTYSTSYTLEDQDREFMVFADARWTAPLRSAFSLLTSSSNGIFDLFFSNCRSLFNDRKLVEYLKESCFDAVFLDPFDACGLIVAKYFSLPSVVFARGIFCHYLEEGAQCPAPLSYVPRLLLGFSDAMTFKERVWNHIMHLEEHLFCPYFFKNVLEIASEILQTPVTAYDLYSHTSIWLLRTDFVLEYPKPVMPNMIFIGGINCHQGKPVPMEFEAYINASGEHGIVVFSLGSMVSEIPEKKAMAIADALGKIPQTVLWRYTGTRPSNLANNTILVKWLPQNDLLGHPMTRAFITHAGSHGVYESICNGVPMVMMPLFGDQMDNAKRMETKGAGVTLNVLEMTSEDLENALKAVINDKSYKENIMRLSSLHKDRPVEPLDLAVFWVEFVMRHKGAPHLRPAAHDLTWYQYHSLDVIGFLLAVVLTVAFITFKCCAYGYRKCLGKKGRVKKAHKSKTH

Cytochrome P450 2D6 = Cytochrome P450 2D6 (Homo sapiens, UniProt P10635); assay: Activity of human CYP2D6 expressed in microsomes isolated from baculovirus infected insect cell assessed as enzyme-mediated 3-(4-((6-methoxy-1-methyl-1H-benzo[d]imidazol-2-yl)methoxy)phenyl)-2-(methylsulfinyl)propanamide formation at 20 uM after 2 hrs by radio-HPLC/LC-MS/MS analysis in presence of NADPH-generating system/SAM; format: ADME
Sequence of Cytochrome P450 2D6 (P10635 whole entry): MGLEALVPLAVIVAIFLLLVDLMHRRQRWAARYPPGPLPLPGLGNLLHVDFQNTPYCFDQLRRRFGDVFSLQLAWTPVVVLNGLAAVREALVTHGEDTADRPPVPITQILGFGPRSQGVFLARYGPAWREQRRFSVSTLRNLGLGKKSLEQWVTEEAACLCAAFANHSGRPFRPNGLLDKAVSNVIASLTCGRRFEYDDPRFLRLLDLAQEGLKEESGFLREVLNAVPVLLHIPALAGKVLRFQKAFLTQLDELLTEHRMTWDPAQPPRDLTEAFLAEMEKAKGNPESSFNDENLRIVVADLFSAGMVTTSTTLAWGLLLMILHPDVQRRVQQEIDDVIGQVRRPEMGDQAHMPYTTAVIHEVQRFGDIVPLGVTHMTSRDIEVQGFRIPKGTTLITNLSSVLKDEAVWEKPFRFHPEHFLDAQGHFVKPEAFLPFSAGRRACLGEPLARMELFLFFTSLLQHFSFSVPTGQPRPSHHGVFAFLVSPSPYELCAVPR

Cytochrome P450 1A2 = biological target: T3, Cytochrome P450 1A2 (Homo sapiens, UniProt P05177); assay: Activity of human CYP1A2 expressed in microsomes isolated from baculovirus infected insect cell assessed as enzyme-mediated 2-mercapto-3-(4-((6-methoxy-1-methyl-1H-benzo[d]imidazol-2-yl)methoxy)phenyl)propanamide formation at 20 uM after 2 hrs by radio-HPLC/LC-MS/MS analysis in presence of NADPH-generating system and NADPH-generating system/SAM; format: ADME
T3 sequence (P05177 whole entry): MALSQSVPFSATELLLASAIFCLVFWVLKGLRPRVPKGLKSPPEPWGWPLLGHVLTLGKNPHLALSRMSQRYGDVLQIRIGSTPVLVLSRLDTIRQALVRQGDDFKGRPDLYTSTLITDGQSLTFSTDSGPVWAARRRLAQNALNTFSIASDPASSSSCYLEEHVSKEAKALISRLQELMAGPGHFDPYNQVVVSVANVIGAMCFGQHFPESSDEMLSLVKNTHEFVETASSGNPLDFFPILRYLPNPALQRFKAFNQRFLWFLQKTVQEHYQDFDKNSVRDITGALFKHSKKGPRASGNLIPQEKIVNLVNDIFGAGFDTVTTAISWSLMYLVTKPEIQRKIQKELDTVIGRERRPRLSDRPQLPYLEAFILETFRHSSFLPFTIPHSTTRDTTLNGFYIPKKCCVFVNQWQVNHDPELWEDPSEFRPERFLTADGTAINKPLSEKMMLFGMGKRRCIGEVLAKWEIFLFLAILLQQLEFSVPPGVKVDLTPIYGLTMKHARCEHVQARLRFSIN
Method in brief: as §1

[6] = Drug metabolism in rat hepatocytes assessed as formation of 2-((4-((2,4-dioxothiazolidin-5-yl)methyl)phenoxy)methyl)-1-methyl-1H-benzo[d]imidazol-6-yl hydrogen sulfate at 30 uM after 3 hrs by radio-HPLC/LC-MS/MS analysis; format: ADME, cell-based, Hepatocyte

Drug metabolism [1]: metabolite_not_detected
Drug metabolism [2]: metabolite_not_detected
Drug metabolism (Cytochrome P450 2C19): metabolite_detected
Drug metabolism [3]: metabolite_not_detected
Drug metabolism [4]: metabolite_detected
Drug metabolism [5]: metabolite_not_detected
Drug metabolism (Cytochrome P450 2D6): metabolite_not_detected
Drug metabolism (Cytochrome P450 1A2): metabolite_detected
Drug metabolism [6]: metabolite_detected
Structure (SMILES): COc1ccc2nc(COc3ccc(C[14CH]4SC(=O)NC4=O)cc3)n(C)c2c1.Cl (racemic)
